Test results reported in ChEMBL document CHEMBL2146441, “2,6-Disubstituted imidazo[2,1-b][1,3,4]thiadiazoles: search for anticancer agents” (2012).

Key:
Assay type in all cases: functional
[1] = system: M14; assay: Cytotoxicity against human M14 cells assessed as cell growth at 10^-8 M after 48 hrs by SRB assay; conditions: M14, 48 h, read-out: Activity
[2] = Cytotoxicity against human […] cells assessed as cell growth at 10^-6 M after 48 hrs by SRB assay; conditions: 48 h, read-out: Activity
[3] = system: ACHN; assay: Cytotoxicity against human ACHN cells assessed as cell growth at 10^-5 M after 48 hrs by SRB assay; conditions: read-out: Activity
Method in brief: (§1)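 NCI-60 screen: lines kept in RPMI 1640 with 5% FBS, seeded at 5000–40,000 cells/well by doubling time, preincubated 24 h at 37 °C in 5% CO2. Time-zero plates TCA-fixed at drug addition. DMSO stocks diluted in medium, 48 h exposure. Fixation in cold TCA (final 10% adherent, 16% suspension), 0.4% SRB stain, solubilised in 10 mM Tris base, A515. Percent growth computed against control and time-zero.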

[4] = system: SF-539; assay: Cytotoxicity against human SF539 cells assessed as cell growth at 10^-6 M after 48 hrs by SRB assay; conditions: SF-539, 48 h, read-out: Activity
[5] = system: MDA-MB-468; assay: Cytotoxicity against human MDA-MB-468 cells assessed as cell growth at 10^-6 M after 48 hrs by SRB assay; conditions: MDA-MB-468, 48 h, read-out: Activity
[6] = system: OVCAR-8; assay: Cytotoxicity against human OVCAR8 cells assessed as cell growth at 10^-6 M after 48 hrs by SRB assay; conditions: OVCAR-8, 48 h, read-out: Activity
[7] = system: MCF7; assay: Cytotoxicity against human MCF7 cells assessed as cell growth at 10^-4 M after 48 hrs by SRB assay; conditions: MCF7, 48 h, read-out: Activity
[8] = system: U-251; assay: Cytotoxicity against human U251 cells assessed as cell growth at 10^-6 M after 48 hrs by SRB assay; conditions: U-251, 48 h, read-out: Activity
[9] = system: NCI-H460; assay: Cytotoxicity against human NCI-H460 cells assessed as cell growth at 10^-5 M after 48 hrs by SRB assay; conditions: NCI-H460, 48 h, read-out: Activity
[10] = system: T47D; assay: Cytotoxicity against human T47D cells assessed as cell growth at 10^-8 M after 48 hrs by SRB assay; conditions: read-out: Activity
[11] = system: M14; assay: Cytotoxicity against human M14 cells assessed as cell growth at 10^-6 M after 48 hrs by SRB assay; conditions: M14, 48 h, read-out: Activity
[12] = system: UACC-62; assay: Growth inhibition of human UACC62 cells after 48 hrs by SRB assay; conditions: UACC-62, 48 h; for CC50: read-out: LC50 (the source's name)
Method in brief: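 Adherent NCI-60 lines grown in RPMI 1640 with 5% FBS, seeded at 5000–40,000 cells/well, and preincubated 24 h at 37 °C, 5% CO2. Compound, stocked in DMSO, given either once at 10^-5 M or at five 10-fold dilutions for 48 h. Cells fixed with cold TCA (final 10%), stained with 0.4% SRB, and read at 515 nm. GI50 taken as 50% reduction in net protein increase versus time-zero and control plates.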

[13] = system: MDA-MB-231; assay: Cytotoxicity against human MDA-MB-231 cells assessed as cell growth at 10^-5 M after 48 hrs by SRB assay; conditions: MDA-MB-231, 48 h, read-out: Activity
[14] = system: SF-268; assay: Cytotoxicity against human SF268 cells assessed as cell growth at 10^-6 M after 48 hrs by SRB assay; conditions: SF-268, 48 h, read-out: Activity
[15] = system: U-251; assay: Cytotoxicity against human U251 cells assessed as cell growth at 10^-7 M after 48 hrs by SRB assay; conditions: U-251, 48 h, read-out: Activity
[16] = system: COLO; assay: Growth inhibition of human COLO […] cells after 48 hrs by SRB assay
Method in brief: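 Same 48 h NCI-60 five-dose SRB protocol. Adherent lines were fixed with cold TCA at 10% final; suspension lines such as CCRF-CEM were fixed with 16% final TCA. Stain was 0.4% SRB in 1% acetic acid for 10 min, solubilized in 10 mM Tris base and read at 515 nm. GI50 came from log concentration–growth curves, solving [(Ti−Tz)/(C−Tz)]×100 = 50.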

[17] = system: HOP-62; assay: Cytotoxicity against human HOP62 cells assessed as cell growth at 10^-7 M after 48 hrs by SRB assay; conditions: HOP-62, 48 h, read-out: Activity
Method in brief: (§2)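 NCI-60 five-dose screen. Cells were grown in RPMI 1640 with 5% FBS and seeded at 5000–40,000 cells/well according to doubling time. They were pre-incubated 24 h at 37 °C in 5% CO₂, and time-zero (Tz) plates were TCA-fixed at drug addition. Five 10-fold dilutions of DMSO stock were applied for 48 h. Read-out was SRB staining, 515 nm absorbance, with percent growth calculated versus Tz and untreated control.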

[18] = system: SNB-75; assay: Cytotoxicity against human SNB75 cells assessed as cell growth at 10^-7 M after 48 hrs by SRB assay; conditions: SNB-75, 48 h, read-out: Activity
[19] = system: MOLT-4; assay: Cytotoxicity against human MOLT4 cells assessed as cell growth at 10^-8 M after 48 hrs by SRB assay; conditions: MOLT-4, 48 h, read-out: Activity
[20] = system: SNB-75; assay: Cytotoxicity against human SNB75 cells assessed as cell growth at 10^-6 M after 48 hrs by SRB assay; conditions: SNB-75, 48 h, read-out: Activity
[21] = system: NCI-H522; assay: Cytotoxicity against human NCI-H522 cells assessed as cell growth at 10^-6 M after 48 hrs by SRB assay; conditions: NCI-H522, 48 h, read-out: Activity
[22] = system: CCRF-CEM; assay: Cytotoxicity against human CCRF-CEM cells assessed as cell growth at 10^-7 M after 48 hrs by SRB assay; conditions: read-out: Activity; method in brief: as §1
[23] = system: SK-OV-3; assay: Cytotoxicity against human SKOV3 cells assessed as cell growth at 10^-8 M after 48 hrs by SRB assay; conditions: SK-OV-3, 48 h, read-out: Activity
[24] = system: MCF7; assay: Cytotoxicity against human MCF7 cells assessed as cell growth at 10^-8 M after 48 hrs by SRB assay; conditions: MCF7, 48 h, read-out: Activity
[25] = system: OVCAR-8; assay: Cytotoxicity against human OVCAR8 cells assessed as cell growth at 10^-7 M after 48 hrs by SRB assay; conditions: OVCAR-8, 48 h, read-out: Activity
[26] = system: Malme-3M; assay: Cytotoxicity against human MALME-3M cells assessed as cell growth at 10^-5 M after 48 hrs by SRB assay; conditions: read-out: Activity
[27] = system: EKVX; assay: Cytotoxicity against human EKVX cells assessed as cell growth at 10^-8 M after 48 hrs by SRB assay; conditions: read-out: Activity; method in brief: as §1
[28] = system: SF-539; assay: Cytotoxicity against human SF539 cells assessed as cell growth at 10^-8 M after 48 hrs by SRB assay; conditions: SF-539, 48 h, read-out: Activity
[29] = system: Malme-3M; assay: Cytotoxicity against human MALME-3M cells assessed as cell growth at 10^-7 M after 48 hrs by SRB assay; conditions: read-out: Activity
[30] = system: HT-29; assay: Cytotoxicity against human HT-29 cells assessed as cell growth at 10^-6 M after 48 hrs by SRB assay; conditions: HT-29, 48 h, read-out: Activity; method in brief: as §2
[31] = system: SK-OV-3; assay: Cytotoxicity against human SKOV3 cells assessed as cell growth at 10^-5 M after 48 hrs by SRB assay; conditions: SK-OV-3, 48 h, read-out: Activity

SMILES | growth at 0.01 µM [1] | growth at 1 µM [2] | growth at 10 µM [3] | growth at 1 µM [4] | growth at 1 µM [5] | growth at 1 µM [6] | growth at 100 µM [7] | growth at 1 µM [8] | growth at 10 µM [9] | growth at 0.01 µM [10] | growth at 1 µM [11] | GI50 [12] | TGI [12] | CC50 [12] | growth at 10 µM [13] | growth at 1 µM [14] | growth at 0.1 µM [15] | GI50 [16] | LC50 [16] | TGI [16] | further results
COc1ccc(-c2nn3cc(-c4ccc(O)cc4O)nc3s2)cc1 | 96% | 69% | 9% | 97% | 59% | 81% | -7% | 77% | -6% | 104% | 81% | 3.47 µM | 17.7 µM | 59.4 µM | -54% | 73% | 92% | 5.82 µM | > 100 µM | 36.8 µM | growth at 0.1 µM [17]: 91%; growth at 0.1 µM [18]: 68%; growth at 0.01 µM [19]: 100%; growth at 1 µM [20]: 33%; growth at 1 µM [21]: 69%; growth at 0.1 µM [22]: 92%; growth at 0.01 µM [23]: 102%; growth at 0.01 µM [24]: 92%; growth at 0.1 µM [25]: 98%; growth at 10 µM [26]: -30%; growth at 0.01 µM [27]: 103%; growth at 0.01 µM [28]: 105%; growth at 0.1 µM [29]: 90%; growth at 1 µM [30]: 86%; growth at 10 µM [31]: -67%
COc1ccc(-c2nn3cc(-c4cccc(N)c4)nc3s2)cc1 | 101% | 55% | 27% | 91% | 68% | 94% | -47% | 95% | 26% | 97% | 94% | 2.92 µM | 24.4 µM | > 100 µM | 5% | 88% | 106% | 7.08 µM | 86 µM | 26.7 µM | growth at 0.1 µM [17]: 98%; growth at 0.1 µM [18]: 74%; growth at 0.01 µM [19]: 103%; growth at 1 µM [20]: 52%; growth at 1 µM [21]: 60%; growth at 0.1 µM [22]: 89%; growth at 0.01 µM [23]: 97%; growth at 0.01 µM [24]: 86%; growth at 0.1 µM [25]: 107%; growth at 10 µM [26]: -16%; growth at 0.01 µM [27]: 81%; growth at 0.01 µM [28]: 101%; growth at 0.1 µM [29]: 97%; growth at 1 µM [30]: 88%; growth at 10 µM [31]: 2%
